Reference: ChEMBL document CHEMBL2390938, “Synthesis and anti-inflammatory evaluations of β-lapachone derivatives” (Bioorg Med Chem, 2013)
The source made the active and inactive calls. No cut-off for these calls is given here.

Assays:
RAW264.7 [1] = assay: Cytotoxicity against mouse RAW264.7 cells assessed as cell viability after 24 hrs by MTS assay; format: cell-based; settings: RAW264.7, 24 h
In short: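 Cells seeded 5 × 10^4/well and exposed 24 h. MTS added, 1 h at 37 °C, absorbance read at 490 nm. Percent of control = Ab treated/Ab control × 100 (n = 3). IC50 is the concentration cutting absorbance by 50%, taken from the linear portion of the curve.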

RAW264.7 [2] = assay: Antiinflammatory activity in mouse RAW264.7 cells assessed as inhibition of LPS-induced nitric oxide production after 24 hrs by Griess assay; format: functional, cell-based; settings: RAW264.7, 24 h
In short: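 Nitrite in medium read by Griess reagent (1% sulfanilamide, 0.1% naphthylethylenediamine in 5% phosphoric acid) mixed 1:1 with medium for 5 min. Absorbance at 550 nm, quantified against a sodium nitrite standard in culture medium.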

RAW264.7 [3] = assay: Antiinflammatory activity in mouse RAW264.7 cells assessed as inhibition of LPS-induced COX-2 expression incubated for 2 hrs prior to LPS challenge measured after 24 hrs by Western blot analysis; format: functional, cell-based
In short: (§1)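 Cells at 5 × 10^5/well, pretreated 2 h, then LPS 0.1 µg/mL for 24 h. Lysed in RIPA and protein assayed by Bradford. 20–50 µg separated on 8–15% SDS-PAGE and blotted to PVDF. Probed for murine iNOS or COX-2, HRP secondary, ECL detection, densitometry. Means + S.D. of 3 experiments in triplicate.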

[4] = Induction of nitric oxide scavenging activity assessed as nitrite level at 10 uM at room temperature after 60 mins by Griess assay in presence of light and SNP; format: physicochemical; settings: 1 h
In short: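 Sodium nitroprusside 2.5 mM in PBS incubated alone or with compound (10 µM) in light at room temperature for 60 min. Nitrite then measured by Griess reaction. 1400 W (10 µM) as comparator.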

RAW264.7 [5] = assay: Antiinflammatory activity in mouse RAW264.7 cells assessed as inhibition of LPS-induced iNOS expression incubated for 2 hrs prior to LPS challenge measured after 24 hrs by Western blot analysis; format: functional, cell-based; in short: as §1
RAW264.7 [6] = assay: Antiinflammatory activity in mouse RAW264.7 cells assessed as inhibition of LPS-induced MMP-9 expression incubated for 2 hrs prior to LPS challenge measured after 24 hrs by gelatin zymographic analysis; format: functional, cell-based
In short: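 Cells plated 16–18 h, then treated with LPS 0.1 µg/ml plus compound (0.5, 1.0, 2.0 µM). Medium collected at 24 h and concentrated. Run on 7.5% acrylamide gel containing 2 mg/ml gelatin. Gel renatured in Triton X-100, then buffer overnight at 37 °C, developed 16–18 h in Tris pH 7.5/NaCl/CaCl2. Coomassie stain. MMP-9 band scanned, expressed as % of control.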

RAW264.7 [7] = assay: Antiinflammatory activity in mouse RAW264.7 cells assessed as downregulation of LPS-induced iNOS mRNA expression incubated for 2 hrs prior to LPS challenge measured after 9 hrs by RT-PCR analysis; format: functional, cell-based
In short: (§2)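 Cells at 5 × 10^5/well, pretreated 2 h, then LPS 0.1 µg/mL for 9 h. Total RNA isolated with Trizol. 1 µg RNA reverse-transcribed with oligo dT primers. Amplicons run on 3% agarose gel, band intensity normalized to GAPDH. Means + S.D. of 3 experiments in triplicate.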

RAW264.7 [8] = assay: Antiinflammatory activity in mouse RAW264.7 cells assessed as downregulation of LPS-induced TNFalpha expression incubated for 2 hrs prior to LPS challenge measured after 24 hrs by ELISA; format: functional, cell-based
In short: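 Cells seeded 5 × 10^5/well, pretreated 2 h with compound (0.5, 1.0, 2.0 or 5.0 µM), then LPS 0.1 µg/mL for 24 h. TNF-α measured in culture medium by ELISA kit. Means + S.D. of 3 separate experiments in triplicate.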

[9] = target: T1, MAP kinase p38 (Mus musculus) (UniProt P47811+O08911+Q9WUI1+Q9Z1B7); assay: Inhibition of p38 MAPK phosphorylation in LPS-induced mouse RAW264.7 cells incubated for 2 hrs prior to LPS challenge measured after 24 hrs by Western blot analysis; format: cell-based
In short: (§3)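 Cells at 5 × 10^5/well, pretreated 2 h, then LPS 0.1 µg/mL for 24 h. 15 µg lysate protein run on 8% SDS-PAGE. p38 and p-p38 detected by Western blot with densitometry. Relative density = p-p38/β-actin. Means + S.D. of 3 experiments in triplicate.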

RAW264.7 [10] = assay: Antiinflammatory activity in mouse RAW264.7 cells assessed as inhibition of LPS-induced COX-2 expression at 0.5 uM incubated for 2 hrs prior to LPS challenge measured after 24 hrs by Western blot analysis; format: functional, cell-based; in short: as §1
RAW264.7 [11] = assay: Antiinflammatory activity in mouse RAW264.7 cells assessed as inhibition of LPS-induced iNOS expression at 0.5 uM incubated for 2 hrs prior to LPS challenge measured after 24 hrs by Western blot analysis; format: functional, cell-based; in short: as §1
[12] = target: Transcription factor p65 (Mus musculus) (UniProt Q04207); assay: Inhibition of NFkappaB p65 nuclear translocation in mouse RAW264.7 cells after 24 hrs by DAPI staining-based laser confocal immunofluorescent microscopic analysis; format: cell-based
Transcription factor p65 (Mus musculus), sequence (Q04207 whole entry): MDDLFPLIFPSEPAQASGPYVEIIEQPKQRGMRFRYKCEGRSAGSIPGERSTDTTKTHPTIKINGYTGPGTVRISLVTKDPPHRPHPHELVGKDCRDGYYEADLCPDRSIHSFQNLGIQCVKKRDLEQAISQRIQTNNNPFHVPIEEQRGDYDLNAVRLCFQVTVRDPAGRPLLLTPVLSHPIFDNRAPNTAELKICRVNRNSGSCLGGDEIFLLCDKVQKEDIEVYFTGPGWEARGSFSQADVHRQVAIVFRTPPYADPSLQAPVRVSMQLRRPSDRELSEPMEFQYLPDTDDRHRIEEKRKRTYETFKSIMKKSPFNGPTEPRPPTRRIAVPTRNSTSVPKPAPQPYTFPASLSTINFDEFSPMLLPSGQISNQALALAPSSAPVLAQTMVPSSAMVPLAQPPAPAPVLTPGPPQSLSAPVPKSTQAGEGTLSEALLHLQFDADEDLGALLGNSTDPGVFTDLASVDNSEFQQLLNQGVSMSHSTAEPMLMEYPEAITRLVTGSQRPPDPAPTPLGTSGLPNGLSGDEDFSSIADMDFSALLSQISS
In short: (§4)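 Cells grown on glass coverslips 24 h, then given LPS 0.1 µg/mL and/or compound 0.5 µM. Fixed in 4% paraformaldehyde, permeabilized with 0.2% Triton X-100. Anti-p65 antibody applied 24 h, then Alexa 568 secondary 1 h. Nuclei stained with DAPI. Imaged by confocal microscopy.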

RAW264.7 [13] = assay: Antiinflammatory activity in mouse RAW264.7 cells assessed as inhibition of LPS-induced iNOS expression at 0.5 to 2 uM incubated for 2 hrs prior to LPS challenge measured after 24 hrs by Western blot analysis; format: functional, cell-based; in short: as §1
RAW264.7 [14] = assay: Antiinflammatory activity in mouse RAW264.7 cells assessed as downregulation of LPS-induced iNOS mRNA expression at 2 uM incubated for 2 hrs prior to LPS challenge measured after 9 hrs by RT-PCR analysis; format: functional, cell-based; in short: as §2
RAW264.7 [15] = assay: Antiinflammatory activity in mouse RAW264.7 cells assessed as inhibition of LPS-induced COX-2 expression at 0.5 to 2 uM incubated for 2 hrs prior to LPS challenge measured after 24 hrs by Western blot analysis; format: functional, cell-based; in short: as §1
RAW264.7 [16] = assay: Antiinflammatory activity in mouse RAW264.7 cells assessed as inhibition of LPS-induced PGE2 production; format: functional, cell-based
[17] = target: T1, MAP kinase p38 (Mus musculus); assay: Inhibition of p38 MAPK phosphorylation in mouse RAW264.7 cells at 0.5 to 2 uM by Western blot analysis; format: cell-based; in short: as §3
[18] = target: Transcription factor p65 (Mus musculus) (UniProt Q04207); assay: Inhibition of NFkappaB p65 nuclear translocation in LPS-stimulated mouse RAW264.7 cells after 24 hrs by DAPI staining-based laser confocal immunofluorescent microscopic analysis; format: cell-based; in short: as §4

`COc1ccc(NC2=CC(=O)/C(=N\O)c3ccccc32)cc1` gave an IC50 (RAW264.7 [1]) of 4690 nM and an IC50 (RAW264.7 [2]) of 870 nM.

In the case of `CC1(C)CCC2=C(O1)c1ccccc1C(=O)C2=O` [LAPACHONE], the inhibition (RAW264.7 [3]) is reported as “Dose-dependent effect”, the Activity [4] is reported as “Not Active” and the IC50 (RAW264.7 [1]) is reported as 4060 nM. For the same compound, the inhibition (RAW264.7 [5]) was “Dose-dependent effect”, the inhibition (RAW264.7 [6]) was “Dose-dependent effect” and the Activity (RAW264.7 [7]) was “Dose-dependent effect”. For the same compound, the Activity (RAW264.7 [8]) was “Dose-dependent effect”, the IC50 (RAW264.7 [2]) was 470 nM and the inhibition [9] was “Dose-dependent effect”.

In the case of `COc1ccc(OC2=CC(=O)/C(=N\O)c3ccccc32)cc1`, the inhibition (RAW264.7 [10]) is reported as “Active”, the Activity [4] is reported as “Not Active” and the inhibition (RAW264.7 [11]) is reported as “Active”. For the same compound, the IC50 (RAW264.7 [1]) was 20600 nM and the IC50 (RAW264.7 [2]) was 1290 nM.

In the case of `O=C1C=C(Oc2ccccc2)c2ccccc2C1=O`, the inhibition (RAW264.7 [10]) is reported as “Active”, the Activity [4] is reported as “Not Active” and the inhibition (RAW264.7 [11]) is reported as “Active”. For the same compound, the IC50 (RAW264.7 [1]) was 28500 nM and the IC50 (RAW264.7 [2]) was 850 nM.

With `Nc1ncnc2c1ncn2[C@@H]1O[C@H](CO)C[C@H]1O` the inhibition [12] was “Active”.

`O=C1C=C(Nc2ccccc2)c2ccccc2/C1=N/O` gave an IC50 (RAW264.7 [1]) of 1670 nM and an IC50 (RAW264.7 [2]) of 630 nM.

In the case of `CC(=N)NCc1cccc(CN)c1` [1400W], the Activity [4] is reported as “Not Active”, the IC50 (RAW264.7 [1]) is reported as 47500 nM and the inhibition (RAW264.7 [13]) is reported as “Active”. For the same compound, the Activity (RAW264.7 [14]) was “Active”, the inhibition (RAW264.7 [15]) was “Active” and the IC50 (RAW264.7 [2]) was 200 nM.

`COc1ccc(-c2nc3c4ccoc4c4ccccc4c3[nH]2)cc1` showed an IC50 (RAW264.7 [16]) of 47 nM.

Compound `COc1ccc(NC2=CC(=O)C(=O)c3ccccc32)cc1` has an IC50 (RAW264.7 [1]) of 1840 nM and an IC50 (RAW264.7 [2]) of 810 nM.

For `COc1ccc(OC2=CC(=O)C(=O)c3ccccc32)cc1`, the inhibition (RAW264.7 [3]) was “Dose-dependent effect”, the Activity [4] was “Not Active” and the IC50 (RAW264.7 [1]) was 31700 nM. The inhibition (RAW264.7 [5]) was “Dose-dependent effect”, the inhibition (RAW264.7 [6]) was “Dose-dependent effect” and the Activity (RAW264.7 [7]) was “Dose-dependent effect”. For the same compound, the inhibition [17] was “inactive”, the inhibition [18] was “Active” and the Activity (RAW264.7 [8]) was “Dose-dependent effect”. For the same compound, the IC50 (RAW264.7 [2]) was 740 nM and the inhibition [9] was “Dose-dependent effect”.
